# Measured values collected from several papers.
# Lines come from different studies, so protocols differ.
# Target: Serine/threonine-protein kinase PLK2 (PLK2, Homo sapiens, UniProt Q9NYY3)
Compound,test,setting,remaining binding
CN(C)c1nccc(-c2cnn3ncccc23)n1,binding,1 µM,100%
COc1cnc(Nc2cccc(S(N)(=O)=O)c2)nc1N1CCN(c2ccccc2)C(=O)C1,"binding, competition with immobilised ligand",1 µM,80%
C[C@@H]1CCN(c2nccc(-c3cnn4ncccc34)n2)C1,binding,1 µM,88%
CCN1CCN(Cc2ccc(C(=O)Nc3ccc(C)c(Oc4ccc5c(c4)CC(=O)N5)c3)cc2C(F)(F)F)CC1,"binding, competition with immobilised ligand",1 µM,66%
O=C(c1ccc(Nc2ncc(Cl)c(-c3cc4ccccc4s3)n2)cc1)N1CCC(N2CCCC2)CC1,"binding, competition with immobilised ligand",1 µM,68%
O=C(NCC1CCOCC1)c1n[nH]cc1NC(=O)c1c(F)cccc1F,"binding, competition with immobilised ligand",1 µM,96%
C[C@@H]1CN(c2cc(-c3nn(C)c4ccc(OC5(C)CC5)cc34)ncn2)C[C@H](C)O1,"cell-free assay, competition with immobilised ligand",1 µM,68%
COc1cnc(Nc2cccc(S(N)(=O)=O)c2)nc1N1CCN(c2ccccc2)CC1,"binding, competition with immobilised ligand",1 µM,94%
Cc1c(NC(=O)c2cc(C(N)=O)nc3cc(F)ccc23)c(C(F)(F)F)nn1Cc1ccc(C(C)(C)C)cc1,"cell-free assay, competition with immobilised ligand",1 µM,100%
CN(C)c1ncc(F)c(-c2cnn3ncccc23)n1,binding,1 µM,78%
CS(=O)(=O)NCC[C@H](NC(=O)c1cncc2c1cnn2-c1ccc(F)cc1)c1ccnc(S(C)(=O)=O)c1,"cell-free assay, competition with immobilised ligand",1 µM,100%
O=C(c1ccc(Nc2ncc(Cl)c(-c3ccc(Cl)s3)n2)cc1)N1CCC(N2CCCC2)CC1,"binding, competition with immobilised ligand",1 µM,47%
F[C@@H]1CCN(c2nccc(-c3cnn4ncccc34)n2)C1,binding,1 µM,100%
Nc1ncc2c(n1)-c1c([nH]c3ccc(C#CC4CC4)cc13)CCCC2,"binding, competition with immobilised ligand",1 µM,91%
Cc1nc(C2CCN(C(=O)c3ccc(OC(F)(F)F)cc3N)CC2)c2ncc(N3CCN(C)CC3)cc2n1,"cell-free assay, competition with immobilised ligand",1 µM,74%
c1cnn2ncc(-c3ccnc(N4CCC45COC5)n3)c2c1,binding,1 µM,87%
CCS(=O)(=O)c1cc2cc(C[C@@](O)(CC(C)(C)c3ccc(F)cc3C(N)=O)C(F)(F)F)[nH]c2cn1,"cell-free assay, competition with immobilised ligand",1 µM,100%
O=C(c1ccc(Nc2nccc(-c3cc4ccccc4s3)n2)cc1)N1CCC(N2CCCC2)CC1,"binding, competition with immobilised ligand",1 µM,96%
C[C@@H]1CN(c2cc(-c3n[nH]c4ccc(OC5(C)CC5)cc34)ncn2)C[C@H](C)O1,"cell-free assay, competition with immobilised ligand",0.1 µM,76%
Cc1cnn2ncc(-c3ccnc(N(C)C)n3)c2c1,binding,1 µM,94%
